From the M2OR odorant receptor database

Columns and labels:
[1] = test system: T1, O5AN1; conditions: stereoisomer not certain
T1 sequence (whole entry): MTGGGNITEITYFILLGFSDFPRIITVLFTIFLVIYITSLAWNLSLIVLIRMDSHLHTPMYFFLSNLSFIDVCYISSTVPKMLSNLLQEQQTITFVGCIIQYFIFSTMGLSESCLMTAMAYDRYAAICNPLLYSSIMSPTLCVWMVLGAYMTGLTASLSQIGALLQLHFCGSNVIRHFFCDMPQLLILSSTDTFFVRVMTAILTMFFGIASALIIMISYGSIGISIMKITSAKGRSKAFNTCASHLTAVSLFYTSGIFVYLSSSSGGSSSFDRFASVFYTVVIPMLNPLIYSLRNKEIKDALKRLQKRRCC
Summary of the method: (§1)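 Whether a receptor–molecule pair is responsive (active) rests on the original authors' judgment that its measured signal was statistically different from baseline. Pairs without that judgment are non-responsive (inactive). Sources used varied assay methods, commonly transient luciferase assays in mammalian cell lines.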

[2] = target: T2, OR10A7 (Homo sapiens) (UniProt Q8NGE5); conditions: stereoisomer not certain
T2 sequence (whole entry): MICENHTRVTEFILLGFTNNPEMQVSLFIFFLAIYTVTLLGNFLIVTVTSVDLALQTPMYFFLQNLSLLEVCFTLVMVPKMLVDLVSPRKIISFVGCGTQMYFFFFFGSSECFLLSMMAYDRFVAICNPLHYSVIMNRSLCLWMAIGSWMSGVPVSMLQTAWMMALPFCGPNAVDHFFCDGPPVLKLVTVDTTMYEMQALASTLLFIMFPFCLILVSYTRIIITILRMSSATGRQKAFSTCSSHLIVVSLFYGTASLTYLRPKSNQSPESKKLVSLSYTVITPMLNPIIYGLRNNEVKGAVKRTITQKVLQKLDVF
Summary of the method: as §1
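Further: active if original authors judged signal statistically different from baseline.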

O=C1CCCCCCCCC1
odorant receptor agonist call [1]: inactive

CC(C)CS
odorant receptor agonist call [2]: inactive

CC1CCCCCCCCCCCC(=O)C1 (stereo not given)
odorant receptor agonist call [1]: active

O=C1CCCCCCCCCCCCCC1
odorant receptor agonist call [1]: active

C1CCCCCCCCCCCCCC1
odorant receptor agonist call [1]: inactive
